Test results published in ChEMBL document CHEMBL1131079, “Synthesis and evaluation of 2-amino-9-(3-hydroxymethyl-4-alkoxycarbonyloxybut-1-yl)purines as potential prodrugs of penciclovir” (J Med Chem, 1998).
Converted amounts (≈) assume the structure as drawn.

Legend:
[1] = species: Mus musculus; test: The total amount of penciclovir recovered in the urine over a 48-h period was determined by HPLC using a C18 reversed-phase column in mouse.; assay type: ADME, organism-based; conditions: in vivo
Summary of the method: (§1)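 Urine collected 48 h in metabolic cages over sodium azide, then filtered. Penciclovir quantified by C18 HPLC with a three-step phosphoric acid/MeCN gradient, UV 248 nm. Result expressed as total urinary penciclovir, % of dose.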

[2] = species: Rattus norvegicus; test: The total amount of penciclovir recovered in the urine over a 48-h period was determined by HPLC using a C18 reversed-phase column in rat.; assay type: ADME, organism-based; conditions: in vivo; summary of the method: as §1
[3] = Solubility at 20 degree C was determined by the comparison of th UV absorbance of the saturated solution of each compound at 290 nm with that of the standard curve.
[4] = Half-life by the HPLC using a C18 reversed-phase column at pH 1.2 (HC/NaCl buffer) and 37 degree C.; assay type: ADME; conditions: HCl/NaCl buffer
Summary of the method: (§2)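 Compound at 125 μM final (from 2.5 mM stock) incubated at 37 °C in HCl/NaCl buffer pH 1.2 or sodium phosphate buffer pH 6.0, 7.4 or 8.0. Aliquots taken at intervals were diluted into 0.1 M phosphate pH 7.0 and run isocratically on a C18 column with 0.1% phosphoric acid/MeCN eluents. Half-life calculated from remaining parent concentration.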

[5] = Half-life by the HPLC using a C18 reversed-phase column at pH 6.0 (sodium phosphate buffer) and 37 degree C.; assay type: ADME; summary of the method: as §2
[6] = Half-life by the HPLC using a C18 reversed-phase column at pH 7.4(sodium phosphate buffer) and 37 degree C.; assay type: ADME; summary of the method: as §2
[7] = Half-life by the HPLC using a C18 reversed-phase column at pH 8..0(sodium phosphate buffer) and 37 degree C.; assay type: ADME; summary of the method: as §2
[8] = test system: Human alphaherpesvirus 1; test: Compound was tested for in vitro antiviral activity against herpes viruses of type 1 (HSV-1,KOS strain) (concentration required to reduce the OD value by 50% of the virus infected control); assay type: functional, organism-based
Summary of the method: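 Dye-uptake assay. Vero cells (10⁵ cells/mL) in EMEM with 5% FBS were infected with HSV-1 KOS at 100 PFU/well. After 1 h adsorption, serial 3-fold compound dilutions from 125 μM were added in quadruplicate. After 48 h at 37 °C, neutral red uptake was eluted and read at 550 nm. EC50 derived by quantal probit analysis against virus and cell controls.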

[9] = test system: Vero; test: Compound was tested for cytotoxicity in Vero cells (concentration required to reduce the OD value by 50% of the control); assay type: functional; conditions: Chlorocebus sabaeus
Summary of the method: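 Vero cells (ATCC) seeded at 5 × 10³ cells/well and grown 24 h in EMEM, then exposed to a range of compound concentrations for 3 days at 37 °C, 5% CO₂. MTT added for a further 4 h, formazan dissolved in DMSO, OD read at 540 nm. CC50 is the concentration giving 50% OD reduction versus control. Quadruplicate wells, experiment repeated twice.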

Urinary penciclovir recovery over 48 h (% of dose) [1]	urinary penciclovir recovery, % of dose [2]	solubility at 0.29 µM [3]	half-life [4]	half-life [5]	half-life [6]	half-life [7]	EC50 [8]	SMILES	CC50 [9]
51%	40%	5.6 mg/mL (≈ 15.9 mM)	24 days	65 days	11 days	6 days	> 125 µM	CC(C)CCOC(=O)OCC(CO)CCn1cnc2cnc(N)nc21 (configuration not stated)	357 µM
51%	34%	68 mg/mL (≈ 210 mM)	29 days	89 days	10 days	4 days	> 125 µM	CCCOC(=O)OCC(CO)CCn1cnc2cnc(N)nc21 (configuration not stated)	> 500 µM
53%	40%	139 mg/mL (≈ 429 mM)	88 days	> 200 days	61 days	26 days	> 125 µM	CC(C)OC(=O)OCC(CO)CCn1cnc2cnc(N)nc21 (configuration not stated)	> 500 µM
47%	38%	4.2 mg/mL (≈ 12 mM)	25 days	17 days	7 days	5 days	> 125 µM	CCCCCOC(=O)OCC(CO)CCn1cnc2cnc(N)nc21 (configuration not stated)	> 500 µM
27%	15%	–	–	2.6 days	0.12 days	0.07 days	> 125 µM	Nc1ncc2ncn(CCC3COC(=O)OC3)c2n1	> 500 µM
38%	41%	15 mg/mL (≈ 44.5 mM)	29 days	74 days	11 days	5 days	> 125 µM	CCCCOC(=O)OCC(CO)CCn1cnc2cnc(N)nc21 (configuration not stated)	> 500 µM
50%	40%	20 mg/mL (≈ 64.7 mM)	35 days	112 days	7 days	3 days	> 125 µM	CCOC(=O)OCC(CO)CCn1cnc2cnc(N)nc21 (configuration not stated)	> 500 µM
38%	37%	1.5 mg/mL (≈ 4.45 mM)	28 days	87 days	17 days	8 days	> 125 µM	CC(C)COC(=O)OCC(CO)CCn1cnc2cnc(N)nc21 (configuration not stated)	> 500 µM
45%	39%	14.1 mg/mL (≈ 47.7 mM)	23 days	18 days	1 days	0.5 days	> 125 µM	COC(=O)OCC(CO)CCn1cnc2cnc(N)nc21 (configuration not stated)	> 500 µM
48%	40%	–	–	–	–	–	> 125 µM	CC(=O)OCC(CCn1cnc2cnc(N)nc21)COC(C)=O [FAMCICLOVIR]	> 500 µM
3%	9%	–	–	–	–	–	8.65 µM	Nc1nc2c(ncn2CCC(CO)CO)c(=O)[nH]1 [PENCICLOVIR]	> 500 µM
